# HTR2A ag = agonists of mouse serotonin 5-HT2A receptor (HTR2A). P35363. CHO-K1 mHTR2A beta-arrestin complementation, luminescence; percent of 30 µM serotonin response. activation, % at 7.6 µM. 360,000 compounds, 0.66% hits. AID 624169;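 active = activation above a run cutoff, the mean activation of all tested compounds plus 3 SD, cut at about 14% in these data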;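 also: 0% = plate median of compound wells and 100% = 30 µM serotonin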
# Target sequence (P35363 whole entry, looked up): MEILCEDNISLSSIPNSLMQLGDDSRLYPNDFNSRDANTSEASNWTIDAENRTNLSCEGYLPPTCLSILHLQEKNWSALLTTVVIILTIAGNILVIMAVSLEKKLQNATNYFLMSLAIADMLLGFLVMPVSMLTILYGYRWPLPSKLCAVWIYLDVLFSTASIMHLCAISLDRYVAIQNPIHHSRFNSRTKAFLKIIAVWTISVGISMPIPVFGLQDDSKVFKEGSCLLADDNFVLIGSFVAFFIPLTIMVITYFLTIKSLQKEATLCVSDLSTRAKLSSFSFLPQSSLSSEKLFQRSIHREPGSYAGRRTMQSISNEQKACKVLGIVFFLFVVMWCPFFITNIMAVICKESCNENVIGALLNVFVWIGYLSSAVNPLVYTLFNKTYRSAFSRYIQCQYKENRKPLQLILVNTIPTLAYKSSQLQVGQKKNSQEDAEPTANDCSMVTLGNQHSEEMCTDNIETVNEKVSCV
# APJ antagonist = antagonists of human APJ apelin receptor; 330,000 compounds, 0.32% hits; P35414; inhibition, % at 20 µM; CHO-K1 APJ beta-arrestin complementation, luminescence;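 active = inhibition above about 40% at 20 µM, limit read from the data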;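 also: cells challenged with 10 nM apelin-13 agonist together with compound; plate controls were apelin-13 plus DMSO wells for no effect and DMSO wells lacking apelin-13 for full effect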
# APJ agonist = APJ receptor agonism | P35414 | CHO-K1 APJ PathHunter beta-arrestin, luminescence; 0% DMSO wells, 100% apelin | activation, % at 20 µM | 330,000 compounds, 0.11% hits | AID 2520;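 active = activation more than six SD over the plate average, tested at 20 µM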;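 also: 0% = DMSO alone and 100% = apelin-13 at 10 nM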
#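 Incubation: overnight seeding, 90 min compound at 25 °C, 1 h detection; test system: PathHunter CHO-K1 APJ (AGTRL-1) beta-arrestin reporter cells; amount: 1000 cells/well; doses: one dose, 20 µM compound, 1% DMSO; measured by: beta-gal luminescence; measure: agonist-driven arrestin binding to APJ; benchmarks: negative DMSO alone, positive Apelin-13 at 10 nM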
# CXCR6 block = inhibitors of human CXCR6 receptor | O00574 | CHO-K1 PathHunter CXCR6 beta-arrestin, luminescence | inhibition, % at 20 µM | 360,000 compounds, 0.36% hits | AID 602244; in the data active = inhibition above about 34%, passing the limit was not always enough;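 also: antagonist mode with CXCL16 agonist at 10 nM final; 0% = 10 nM CXCL16 with DMSO and 100% = unstimulated wells without agonist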
# NTR1 ag = agonists of human neurotensin receptor NTR1; P30989; NTR1-U2OS beta-arrestin-GFP spot imaging, agonist mode; activation, % at 20 µM; 330,000 compounds, 0.17% hits; AID 493036;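 active = activation at or above 40% of the spot to cytoplasm intensity ratio, with at least 20 cells analyzed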;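 also: 0% = DMSO without peptide and 100% = 100 nM NTR1 peptide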
# CCR6 antag = blocks CCL20-driven beta-arrestin recruitment at human CCR6; CHO-K1 CCR6 PathHunter beta-arrestin, luminescence, CCL20-stimulated; inhibition, % at 20 µM; 340,000 compounds, 0.49% hits;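 active = compounds whose inhibition of the agonist-driven luminescence signal at 20 µM reaches about 50%, limit read from the data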;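 also: cells stimulated with CCL20 at 14 nM final; plate controls were DMSO with CCL20 for no effect and DMSO without agonist for full effect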
# NTR1 ag confirm = NTR1 (human) agonism, confirmed; NTR1-U2OS beta-arrestin-GFP translocation imaging; 480 compounds, 38% hits; activation, % at 20 µM; shares compounds with NTR1 ag; AID 504550;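 active = mean activation at 20 µM of at least 40%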;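 also: 0% = DMSO without peptide and 100% = 100 nM NTR1 peptide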
# Starred values were filed as active, the others as inactive; x = no result given. In the library only some 1.5% were active in any assay of this set; here they are far more common.
SMILES,HTR2A ag,APJ antagonist,APJ agonist,CXCR6 block,NTR1 ag,CCR6 antag,NTR1 ag confirm
CN1N=C(C(=O)N=c2sc3ccccc3n2C)CCC1=O,1,x,x,-5,x,0,x
FC(F)(F)c1ccc(N2CCOCC2)c(Nc2nc3ccccc3n3cnnc23)c1,2,0,-1,-7,45*,-39,37
O=C(CNS(=O)(=O)c1ccc(Br)cc1)NCc1ccncc1,5,20,-2,-11,-2,6,x
O=C1NC[C@H](Cc2ccccc2)N(C[C@H]2CCCN2C[C@H](Cc2ccccc2)N2C[C@H](Cc3ccc(O)cc3)N(CC3CCCCCC3)C(=O)C2=O)C1=O,4,x,x,13,x,9,x
COC(=O)CS(=O)(=O)c1cccc2cccnc12,1,2,-1,-2,0,6,x
O=C(CNC1CC1)Nc1cc(C(F)(F)F)ccc1Cl,1,0,0,7,2,11,x
COCCNC(=O)c1ccccc1NC(=O)c1ccccc1SC,13,-9,0,4,1,-3,x
CCOC(=O)c1c(CSc2ccc(C)cc2)oc2ccc(O)cc12,0,-29,-5,2,45*,18,6
COc1ccc(C(C)(C)C)cc1NC(=O)COc1ccc(-c2nnco2)cc1,2,-3,-2,-12,3,22,x
Cc1cc2c(cc1C)CSC(c1ccccc1O)SC2,2,14,-2,-8,51*,3,7
COc1ccccc1-c1cn[nH]c1-c1ccc(OCc2ccccc2)cc1O,-2,1,0,0,57*,-3,1
COc1ccc2[nH]c3c(N4CCC(O)(c5cccc(C(F)(F)F)c5)CC4)ncnc3c2c1,-4,1,8,5,49*,7,8
Cc1sc(NC(=O)c2ccco2)nc1-c1ccc2c(c1)CC(C)N2C(=O)C1CC1 (centres undefined),4,-16,-1,-5,71*,-2,66*
CCn1c(SCc2ccc(Cl)cc2Cl)nc2nc3c(cc2c1=O)CCCC3,-2,-4,-2,9,44*,18,31
OCCC1CN(Cc2ccncc2)CCN1C1CCCC1 (centres undefined),3,-5,-3,-8,-1,19,x
Cn1c(=O)c2[nH]c(=O)[nH]c2n(C)c1=O,0,x,x,9,x,4,x
Fc1cnc(N/N=C/c2ccc(-c3ccc(Br)cc3)o2)nc1N1CCOCC1,-1,6,7,7,41*,6,24
CC(CCc1ccccc1)NC(=O)COC(=O)c1ccc(S(C)(=O)=O)c([N+](=O)[O-])c1 (centres undefined),-5,5,7,31,42*,50*,79*
CC(NS(=O)(=O)c1ccc2c(c1)c(=O)n(C)c(=O)n2C)C(=O)NC1CCCCC1 (centres undefined),5,10,0,2,1,4,x
O=C(N/N=C/c1cn(-c2ccccc2)nc1-c1cc2ccccc2o1)c1cccnc1,-5,-18,6,1,40*,-4,62*
CC(C)C[C@@H](CO)N(Cc1ccccc1)S(=O)(=O)N(Cc1ccccc1)[C@@H](CO)CC(C)C,1,-20,6,-5,47*,-6,21
O=C(NCCc1c[nH]c2ccccc12)OCCCCOC(=O)NCCc1c[nH]c2ccccc12,-2,-13,14,-6,67*,3,17
COc1cc2ccccc2cc1C(=O)N(CCN(C)C)c1nc2c(OC)ccc(OC)c2s1,-1,15,-5,-1,42*,21,3
Cc1cc(C)nc(SCc2cc(=O)c(OC(=O)c3ccc(S(=O)(=O)N(C)C)cc3)co2)n1,-1,12,0,6,3,5,x
COc1ccc(C(=O)N/C(=C\c2ccccc2)C(=O)Nc2ccccc2C(=O)O)cc1,-3,-12,2,5,-1,0,x
SMILES,HTR2A ag,APJ antagonist,APJ agonist,CXCR6 block,NTR1 ag,CCR6 antag,NTR1 ag confirm
CC(C)C[C@H](NC(=O)c1[nH]cnc1C(=O)N[C@@H](C)c1ccccc1)C(=O)OCc1ccccc1,6,20,7,13,42*,7,63*
Cc1ccc(O)c(-c2cc(-c3cccc(Br)c3)n[nH]2)c1,-3,5,-2,-3,54*,-1,21
CCCC(=O)NC(=S)Nc1cccc(Cl)c1N1CCCC1,6,-25,-4,9,51*,12,15
O=C1c2cccc3c([N+](=O)[O-])ccc(c23)C(=O)N1O,3,-55,7,-13,2,-16,x
CCc1ccc2c(c1)C1(C(=O)N2)N2CCCC2C(C(=O)c2ccc3ccccc3c2)C12C(=O)Nc1ccccc12 (centres undefined),9,-16,-1,4,55*,-8,87*
c1ccc(C(c2ccccc2)N2CCN(c3nc4ccccc4n4cnnc34)CC2)cc1,x,13,1,x,42*,10,50*
C=CCn1c(=NC(=O)c2cccc(N3C(=O)CCC3=O)c2)sc2cccc(OC)c21,1,-13,4,0,47*,16,54*
CCOC(=O)C1CCCN(C(=O)c2cccc(C(F)(F)F)c2)CC1 (centres undefined),0,x,x,2,x,x,x
CCSc1ccc2c(c1)N(CCCN1CCN(C)CC1)c1ccccc1S2,-9,23,-5,-5,43*,40,9
O=[N+]([O-])c1ccccc1N/N=C/c1ccccc1,8,12,-3,11,0,27,x
O=C(/C=C\c1ccccc1)NCC(=O)N/N=C/c1ccc(O)cc1O,5,4,6,1,66*,-1,55*
COc1ccc(-n2ncc3c(N4CCN(Cc5ccccc5)CC4)ncnc32)cc1,-2,-5,4,4,67*,-18,56*
O=C(CCS(=O)(=O)c1ccccc1)Nc1ccc(-c2nc3ccccc3s2)cc1,1,11,-3,-1,0,-5,x
N#CCN(C(=O)COC(=O)CCCNC(=O)c1ccc(Cl)cc1)c1ccccc1,2,23,-3,3,3,11,x
COc1ccccc1C1NC(=O)NC(C)=C1C(=O)OCc1ccccc1 (centres undefined),-3,12,3,-2,-1,-2,x
Cc1cc(F)ccc1S(=O)(=O)Nc1ccccc1C(=O)Nc1ccccc1-c1nc2ccccc2[nH]1,-3,-15,8,-22,53*,-19,72*
O=C(NC(=S)Nc1cccc(Cl)c1N1CCOCC1)c1cccs1,1,8,-2,11,43*,15,15
O=C(Nc1ccc([N+](=O)[O-])cc1)Nc1ccc(N2CCOCC2)c2nonc12,-2,24,-2,24,42*,31,65*
